According to ChEMBL document CHEMBL1136721, “QSAR and classification of murine and human soluble epoxide hydrolase inhibition by urea-like compounds” (J Med Chem, 2003):

Assays:
[1] = target: T1, Bifunctional epoxide hydrolase 2 (Homo sapiens, UniProt P34913); assay: Inhibitory activity against human soluble epoxide hydrolase; N/A = could not be determined because of above the highest concentration (500 uM) of inhibitor tested.
T1 sequence (P34913 whole entry): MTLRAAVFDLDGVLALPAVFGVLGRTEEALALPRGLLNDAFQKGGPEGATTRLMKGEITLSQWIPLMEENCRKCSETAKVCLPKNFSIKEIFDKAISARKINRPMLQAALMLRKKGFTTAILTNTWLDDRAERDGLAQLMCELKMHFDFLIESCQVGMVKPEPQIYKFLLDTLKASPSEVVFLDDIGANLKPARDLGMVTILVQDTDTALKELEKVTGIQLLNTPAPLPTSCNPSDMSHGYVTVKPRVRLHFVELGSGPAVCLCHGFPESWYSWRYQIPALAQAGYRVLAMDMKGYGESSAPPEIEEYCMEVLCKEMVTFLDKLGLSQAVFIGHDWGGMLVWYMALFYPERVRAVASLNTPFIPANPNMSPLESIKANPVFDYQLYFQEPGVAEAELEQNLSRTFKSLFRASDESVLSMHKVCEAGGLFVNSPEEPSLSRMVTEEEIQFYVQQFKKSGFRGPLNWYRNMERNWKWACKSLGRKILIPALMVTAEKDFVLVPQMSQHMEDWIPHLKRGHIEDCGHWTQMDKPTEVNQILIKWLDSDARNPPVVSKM
Summary of the method: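 Recombinant human sEH made in baculovirus and affinity-purified (at least 97% pure, no detectable esterase or glutathione transferase activity). 0.20 µM enzyme preincubated with inhibitor for 5 min at 30 °C in pH 7.4 sodium phosphate buffer. Substrate: 40 µM racemic 4-nitrophenyl-trans-2,3-epoxy-3-phenylpropyl carbonate. 4-Nitrophenolate read at 405 nm over 1 min. Triplicate runs; top concentration 500 µM. IC50 by regression of at least five points, with at least two on each side in the linear region.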

[2] = target: T2, Bifunctional epoxide hydrolase 2 (Mus musculus, UniProt P34914); assay: Inhibitory activity against murine soluble epoxide hydrolase; N/A = could not be determined because of above the highest concentration (500 uM) of inhibitor tested.
T2 sequence (P34914 whole entry): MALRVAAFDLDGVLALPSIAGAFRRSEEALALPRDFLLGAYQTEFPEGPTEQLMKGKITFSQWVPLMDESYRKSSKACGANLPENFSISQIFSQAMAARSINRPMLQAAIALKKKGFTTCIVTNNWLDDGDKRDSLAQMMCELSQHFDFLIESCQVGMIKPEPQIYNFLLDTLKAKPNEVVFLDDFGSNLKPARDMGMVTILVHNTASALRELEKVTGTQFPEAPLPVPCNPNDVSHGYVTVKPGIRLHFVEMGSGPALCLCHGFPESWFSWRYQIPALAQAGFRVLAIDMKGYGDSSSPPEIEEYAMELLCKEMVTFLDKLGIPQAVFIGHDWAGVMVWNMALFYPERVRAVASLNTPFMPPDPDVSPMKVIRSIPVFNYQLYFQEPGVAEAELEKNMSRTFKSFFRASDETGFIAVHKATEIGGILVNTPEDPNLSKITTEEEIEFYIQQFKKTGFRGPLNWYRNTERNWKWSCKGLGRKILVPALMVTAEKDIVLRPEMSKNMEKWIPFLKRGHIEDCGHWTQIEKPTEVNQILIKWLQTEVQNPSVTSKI
Summary of the method: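 Mouse sEH expressed in baculovirus and affinity-purified (at least 97% pure by SDS-PAGE, no esterase or glutathione transferase activity). 0.10 µM enzyme held with inhibitor 5 min at 30 °C in pH 7.4 sodium phosphate buffer. Then 40 µM racemic 4-nitrophenyl-trans-2,3-epoxy-3-phenylpropyl carbonate added; 4-nitrophenolate followed at 405 nm for 1 min. Done in triplicate up to 500 µM inhibitor. IC50 regressed from at least five points bracketing the midpoint.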

SMILES	IC50 [1]	IC50 [2]
CCCCCCNC(=O)NC	Not Active	–
CN(C)C(=O)N(CCCCCC(=O)O)c1ccc(Cl)c(Cl)c1	Not Active	Not Active
